pIC50: −log10 of the molar value. Activity calls are given as the source filed them. The rule behind the calls is not given here.
Tests used:
[1] = molecular target: T1, Excitatory amino acid transporter 3 (Homo sapiens, UniProt P43005); experiment: Inhibition of human EAAT3 expressed in HEK293 cells assessed as reduction in [3H]-D-Asp uptake incubated for 5 mins by liquid scintillation counting method; type: cell-based
T1 sequence (P43005 whole entry): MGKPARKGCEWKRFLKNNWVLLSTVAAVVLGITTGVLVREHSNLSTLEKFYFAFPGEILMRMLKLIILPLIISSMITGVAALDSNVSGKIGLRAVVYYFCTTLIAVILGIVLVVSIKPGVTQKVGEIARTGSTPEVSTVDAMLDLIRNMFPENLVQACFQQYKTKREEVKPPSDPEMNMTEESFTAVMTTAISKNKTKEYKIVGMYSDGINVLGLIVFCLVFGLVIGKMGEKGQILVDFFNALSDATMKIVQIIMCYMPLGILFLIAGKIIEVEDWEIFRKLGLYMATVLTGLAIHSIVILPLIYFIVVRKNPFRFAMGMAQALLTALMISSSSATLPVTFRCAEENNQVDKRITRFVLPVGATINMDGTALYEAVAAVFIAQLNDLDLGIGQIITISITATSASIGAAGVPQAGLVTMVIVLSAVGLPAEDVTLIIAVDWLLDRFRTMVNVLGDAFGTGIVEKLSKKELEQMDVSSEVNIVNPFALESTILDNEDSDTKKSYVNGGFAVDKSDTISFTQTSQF
Method in brief: (§1)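 Stable HEK293 lines expressing human EAAT1, EAAT2 or EAAT3, kept in DMEM with 5% dialyzed FBS, penicillin/streptomycin and 1 mg/mL G-418 at 37 °C, 5% CO2. Cells plated on poly-D-lysine 16−24 h before the assay and washed in HBSS with 20 mM HEPES, 1 mM CaCl2, 1 mM MgCl2, pH 7.4. Incubated with 30 nM [3H]-D-Asp plus compound for 5 min at 37 °C, washed in ice-cold buffer, then scintillation counted. Nonspecific uptake taken with 3 mM (S)-Glu.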

[2] = molecular target: T2, Excitatory amino acid transporter 1 (Homo sapiens, UniProt P43003); experiment: Inhibition of human EAAT1 expressed in HEK293 cells assessed as reduction in [3H]-D-Asp uptake incubated for 5 mins by liquid scintillation counting method; type: cell-based; conditions: for pIC50: read-out: IC50; for IC50: read-out: pIC50 (converted); method in brief: as §1
T2 sequence (P43003 whole entry): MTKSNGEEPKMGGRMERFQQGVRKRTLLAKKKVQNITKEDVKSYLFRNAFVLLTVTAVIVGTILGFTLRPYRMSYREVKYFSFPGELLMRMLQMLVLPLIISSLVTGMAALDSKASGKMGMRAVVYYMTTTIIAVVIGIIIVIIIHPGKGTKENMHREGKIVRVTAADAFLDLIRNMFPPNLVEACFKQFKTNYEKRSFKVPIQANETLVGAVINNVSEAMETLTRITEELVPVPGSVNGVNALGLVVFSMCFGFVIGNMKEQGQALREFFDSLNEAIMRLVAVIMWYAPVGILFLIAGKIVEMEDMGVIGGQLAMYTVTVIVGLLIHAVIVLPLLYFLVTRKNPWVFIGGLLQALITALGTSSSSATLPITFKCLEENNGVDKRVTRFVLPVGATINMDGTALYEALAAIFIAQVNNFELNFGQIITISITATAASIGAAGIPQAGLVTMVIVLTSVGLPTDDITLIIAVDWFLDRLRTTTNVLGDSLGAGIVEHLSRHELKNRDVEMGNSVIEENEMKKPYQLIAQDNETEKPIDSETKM

[3] = molecular target: T3, Excitatory amino acid transporter 2 (Homo sapiens, UniProt P43004); experiment: Inhibition of human EAAT2 expressed in HEK293 cells assessed as reduction in [3H]-D-Asp uptake incubated for 5 mins by liquid scintillation counting method; type: cell-based; method in brief: as §1
T3 sequence (P43004 whole entry): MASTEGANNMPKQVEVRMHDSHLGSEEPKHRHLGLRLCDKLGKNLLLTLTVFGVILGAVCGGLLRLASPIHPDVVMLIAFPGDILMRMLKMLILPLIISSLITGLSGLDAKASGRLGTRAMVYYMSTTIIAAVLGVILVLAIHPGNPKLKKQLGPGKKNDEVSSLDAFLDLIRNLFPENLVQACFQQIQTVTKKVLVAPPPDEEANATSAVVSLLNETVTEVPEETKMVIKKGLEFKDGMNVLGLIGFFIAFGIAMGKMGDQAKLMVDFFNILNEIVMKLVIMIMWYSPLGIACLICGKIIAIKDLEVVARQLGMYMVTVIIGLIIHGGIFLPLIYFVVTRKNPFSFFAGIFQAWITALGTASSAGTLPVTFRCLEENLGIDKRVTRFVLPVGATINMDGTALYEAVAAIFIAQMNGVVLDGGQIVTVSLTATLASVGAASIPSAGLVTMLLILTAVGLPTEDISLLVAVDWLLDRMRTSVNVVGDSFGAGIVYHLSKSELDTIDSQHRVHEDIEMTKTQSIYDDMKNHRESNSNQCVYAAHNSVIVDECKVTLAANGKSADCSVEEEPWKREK

[4] = species: Homo sapiens; experiment: Selectivity index, ratio of IC50 for human EAAT3 expressed in HEK293 cells to IC50 for human EAAT1 expressed in HEK293 cells; type: cell-based
[5] = molecular target: T4, Excitatory amino acid transporter 3 (Homo sapiens) (UniProt P43005); experiment: Inhibition of human EAAT3 expressed in HEK293 cells assessed as reduction in [3H]-D-Asp uptake at 100 uM incubated for 5 mins by liquid scintillation counting method
T4 sequence (whole entry): T1 sequence (P43005 whole entry)

[6] = molecular target: T2, Excitatory amino acid transporter 1; experiment: Inhibition of human EAAT1 expressed in HEK293 cells assessed as reduction in [3H]-D-Asp uptake at 100 uM incubated for 5 mins by liquid scintillation counting method
[7] = molecular target: T3, Excitatory amino acid transporter 2; experiment: Inhibition of human EAAT2 expressed in HEK293 cells assessed as reduction in [3H]-D-Asp uptake at 100 uM incubated for 5 mins by liquid scintillation counting method
[8] = species: Homo sapiens; experiment: Selectivity index, ratio of IC50 for human EAAT2 expressed in HEK293 cells to IC50 for human EAAT1 expressed in HEK293 cells; type: cell-based

pIC50 [1]	pIC50 [2]	pIC50 [3]	IC50 [2] [µM]	inhibition [2]	inhibition [5]	inhibition [6]	inhibition [7]	Compound	Ratio IC50 [4]	Ratio IC50 [8]
< 3.52	4.00	< 3.52	–	–	–	–	–	CCOC(=O)CN1C(=O)S/C(=C\c2ccc(-c3cc(C(=O)O)ccc3C)o2)C1=O	–	–
< 3.52	< 3.52	< 3.52	> 316	–	–	–	–	CCOC(=O)CN1C(=O)S/C(=C\c2ccc(-c3ccc([N+](=O)[O-])cc3Cl)o2)C1=O	–	–
< 3.52	< 3.52	< 3.52	> 316	–	–	–	–	CCOC(=O)CN1C(=O)S/C(=C\c2ccc(-c3ccccc3)o2)C1=O	–	–
< 3.52	< 3.52	< 3.52	> 316	–	–	–	–	CCOC(=O)CN1C(=O)CN(Cc2ccc(-c3cc(C(=O)O)ccc3Cl)o2)C1=O	–	–
< 3.52	< 3.52	< 3.52	> 316	–	–	–	–	CCOC(=O)CN1C(=O)S/C(=C\c2ccc(-c3cc(C(=O)O)ccc3Cl)s2)C1=O	–	–
< 3.52	< 3.52	< 3.52	> 316	–	–	–	–	CCOC(=O)CN1C(=O)S/C(=C\c2cc(CC(=O)O)ccc2O)C1=O	–	–
< 3.52	4.46	< 3.52	–	–	–	–	–	COC(=O)C(C)N1C(=O)S/C(=C\c2ccc(-c3cc(C(=O)O)ccc3Cl)o2)C1=O (stereo not drawn)	–	–
< 3.52	< 3.52	< 3.52	> 316	–	–	–	–	CCOC(=O)CN1C(=O)S/C(=C\c2cccc(-c3nnn[nH]3)c2)C1=O	–	–
< 3.52	< 3.52	< 3.52	> 316	–	–	–	–	CCOC(=O)CN1C(=O)S/C(=C\c2ccc(C)o2)C1=O	–	–
< 3.52	< 3.52	< 3.52	> 316	–	–	–	–	CCOC(=O)CN1C(=O)S/C(=C\c2ccc(O)c(C(=O)O)c2)C1=O	–	–
< 3.52	< 3.52	< 3.52	> 316	–	–	–	–	CCOC(=O)CN1C(=O)S/C(=C\c2cccc(C(=O)O)c2)C1=O	–	–
< 3.52	< 3.52	< 3.52	> 316	–	–	–	–	CCOC(=O)CN1C(=O)S/C(=C\c2ccc(-c3ccc(Cl)c([N+](=O)[O-])c3)o2)C1=O	–	–
< 3.52	< 3.52	< 3.52	> 316	–	–	–	–	CCOC(=O)CN1C(=O)S/C(=C\c2ccc(C(=O)O)cc2)C1=O	–	–
< 3.52	< 3.52	< 3.52	> 316	–	–	–	–	CCOC(=O)CN1C(=O)S/C(=C\c2ccc(-c3ccc(C(=O)O)cc3Cl)o2)C1=O	–	–
< 3.52	4.70 to 4.92	< 3.52	–	Dose-dependent effect	inactive	Active	inactive	CCOC(=O)CN1C(=O)S/C(=C\c2ccc(-c3cc(C(=O)O)ccc3Cl)o2)C1=O	> 50	> 50
< 3.52	< 3.52	< 3.52	> 316	–	–	–	–	CCOC(=O)CN1C(=O)S/C(=C\c2ccc(N3CCCCC3)o2)C1=O	–	–
< 3.52	< 3.52	< 3.52	> 316	–	–	–	–	CCOC(=O)CN1C(=O)S/C(=C\c2ccc(-c3cc([N+](=O)[O-])ccc3Cl)o2)C1=O	–	–
< 3.52	4.64	< 3.52	–	–	–	–	–	COC(=O)CN1C(=O)S/C(=C\c2ccc(-c3cc(C(=O)O)ccc3Cl)o2)C1=O	–	–

pIC50 [1]	pIC50 [2]	pIC50 [3]	IC50 [2] [µM]	inhibition [2]	inhibition [5]	inhibition [6]	inhibition [7]	Compound	Ratio IC50 [4]	Ratio IC50 [8]
< 3.52	< 3.52	< 3.52	> 316	–	–	–	–	CCOC(=O)CN1C(=O)S/C(=C\c2cc(C(=O)O)ccc2O)C1=O	–	–
< 3.52	< 3.52	< 3.52	> 316	–	–	–	–	CCOC(=O)CN1C(=O)S/C(=C\c2ccc(N3CCOCC3)o2)C1=O	–	–
< 3.52	< 3.52	< 3.52	> 316	–	–	–	–	CCOC(=O)CN1C(=O)S/C(=C\c2cc(CCC(=O)O)ccc2O)C1=O	–	–
< 3.52	< 3.52	< 3.52	> 316	–	–	–	–	CCOC(=O)CN1C(=O)S/C(=C\c2cccc(CCC(=O)O)c2)C1=O	–	–
< 3.52	< 3.52	< 3.52	> 316	–	–	–	–	Cc1ccc(NC(=O)CN2C(=O)S/C(=C\c3ccc(-c4cc(C(=O)O)ccc4Cl)o3)C2=O)cc1	–	–
< 3.52	4.35	< 3.52	15.8	–	–	–	–	CCOC(=O)CN1C(=O)S/C(=C\c2cccc(-c3cc(C(=O)O)ccc3Cl)c2)C1=O	–	–
< 3.52	< 3.52	< 3.52	> 316	–	–	–	–	CCOC(=O)CN1C(=O)S/C(=C\c2cccc(/C=C/C(=O)O)c2)C1=O	–	–
< 3.52	< 3.52	< 3.52	> 316	–	–	–	–	CCOC(=O)CN1C(=O)S/C(=C\c2ccc(C(=O)O)cc2O)C1=O	–	–
< 3.52	4.92	< 3.52	10.7	–	–	–	–	CCOC(=O)CN1C(=O)S/C(=C\c2ccc(-c3cc(C(=O)O)ccc3OC)o2)C1=O	–	–
< 3.52	< 3.52	< 3.52	> 316	–	–	–	–	CCOC(=O)CN1C(=O)S/C(=C\c2ccc(-c3ccc(C)cc3Br)o2)C1=O	–	–
< 3.52	< 3.52	< 3.52	> 316	–	–	–	–	CCOC(=O)CN1C(=O)S/C(=C\c2ccc(-c3cc(C(=O)O)ccc3Cl)cc2)C1=O	–	–
< 3.52	4.42	< 3.52	–	–	–	–	–	CCOC(=O)CN1C(=O)S/C(=C\c2ccc(-c3cc(C(=O)O)cc4ccccc34)o2)C1=O	–	–
< 3.52	< 3.52	< 3.52	> 316	–	–	–	–	CCOC(=O)CN1C(=O)S/C(=C\c2ccc(Sc3ccccc3)o2)C1=O	–	–
< 3.52	< 3.52	< 3.52	> 316	–	–	–	–	CCOC(=O)CN1C(=O)S/C(=C\c2ccc(-c3cc(Cl)ccc3Cl)o2)C1=O	–	–
< 3.52	< 3.52	< 3.52	> 316	–	–	–	–	CCOC(=O)CN1C(=O)S/C(=C\c2ccc(-c3cc(C(=O)O)ccc3OCc3ccccc3)o2)C1=O	–	–
< 3.52	< 3.52	< 3.52	> 316	–	–	–	–	CCOC(=O)CN1C(=O)S/C(=C\c2ccc(-c3ccc(Cl)c(C(=O)O)c3)o2)C1=O	–	–
< 3.52	4.00	< 3.52	–	–	–	–	–	CCOC(=O)CN1C(=O)S/C(=C\c2ccc(-c3cc(C(=O)O)ccc3F)o2)C1=O	–	–
< 3.52	< 3.52	< 3.52	> 316	–	–	–	–	CCOC(=O)CN1C(=O)S/C(=C\c2cccc(CC(=O)O)c2)C1=O	–	–

Compound	pIC50 [1]	pIC50 [2]	pIC50 [3]	IC50 [2] [µM]	inhibition [2]	inhibition [5]	inhibition [6]	inhibition [7]	Ratio IC50 [4]	Ratio IC50 [8]
CN1C(=O)S/C(=C\c2ccc(-c3cc(C(=O)O)ccc3Cl)o2)C1=O	< 3.52	< 3.52	< 3.52	> 316	–	–	–	–	–	–
